{"data": "Results collected from several papers", "note": "Compare with care: the assays were run in different laboratories."}
{"Structure (SMILES)": "O=c1cc(-c2ccc(O)c(O)c2)oc2cc(O)cc(O)c12", "cell line": "HEp-2", "observed": "cell growth or viability", "method": "WST-1", "time": "48 h", "IC50 [µM]": 10.7}
{"Structure (SMILES)": "CN1/C(=N/c2ccc(Cl)cc2)c2cc(C(N)=O)nc3c(N)c(Cl)c(N)c1c23", "cell line": "Calu-3", "observed": "cell growth or viability", "IC50 [µM]": 10.4}
{"Structure (SMILES)": "CC(C)[C@H](N)c1nc2cc(-c3ccncc3F)sc2c(=O)[nH]1", "cell line": "CAPAN-1", "observed": "cell growth or viability", "method": "MTT", "IC50 [µM]": 0.049}
{"Structure (SMILES)": "N[C@@H](CC(=O)N1CCN(C(c2ccc(F)cc2)c2ccc(F)cc2)CC1)C(=O)N1Cc2ccccc2C1", "cell line": "NOMO-1", "observed": "cell growth or viability", "method": "ATP luminescence", "time": "48 h", "IC50 [µM]": 4.7}
{"Structure (SMILES)": "CC(=O)O[C@H]1C(=O)[C@@]2(C)[C@H]([C@H](OC(=O)c3ccccc3)[C@]3(O)C[C@H](OC(=O)[C@H](O)[C@@H](NC(=O)c4ccccc4)c4ccccc4)C(C)=C1C3(C)C)[C@]1(OC(C)=O)CO[C@@H]1C[C@@H]2O", "cell line": "MCF7", "observed": "cell growth or viability", "method": "MTT", "IC50 [µM]": 2.35}
{"Structure (SMILES)": "O=C(/C=C/c1ccc2ncn(Cc3ccccc3F)c(=O)c2c1)NO", "cell line": "SW-620", "observed": "cell growth or viability", "method": "SRB", "time": "48 h", "IC50 [µM]": 1.12}
{"Structure (SMILES)": "CC1(C)CC[C@]2(C)CC[C@]3(C)C(=CC[C@@H]4[C@@]5(C)CC[C@H](O)C(C)(C)[C@@H]5CC[C@]43C)[C@@H]2C1", "cell line": "HEp-2", "observed": "cell growth or viability", "method": "WST-1", "time": "48 h", "IC50 [µM]": 85.6}
{"Structure (SMILES)": "CCOc1cc(OCC)cc(C(=O)O[C@@H]2CN3Cc4c(cc5c(c4OC)OCO5)[C@@]24C=C[C@H](OC)C[C@@H]34)c1", "cell line": "SAOS-2", "observed": "cell growth or viability", "method": "WST-1", "IC50 [µM]": 2.8}
{"Structure (SMILES)": "CCN(CC)CCNC(=O)COc1ccc(OC)cc1", "cell line": "FaDu", "observed": "cell growth or viability", "time": "72 h", "IC50 [µM]": "> 20"}
{"Structure (SMILES)": "Cc1ccc2nc(-c3c(F)cccc3Cl)[nH]c2c1", "cell line": "MCF7", "observed": "cell growth or viability", "method": "MTT", "time": "48 h", "IC50 [µM]": "> 100"}
{"Structure (SMILES)": "Cc1cc(-c2nc(C(=O)Nc3cc4oc(N5CCOCC5)nc4nc3N3CC[C@@H](O)C3)co2)ccn1", "cell line": "A20", "observed": "cell growth or viability", "time": "5 days", "IC50 [µM]": 2.45}
{"Structure (SMILES)": "O=[N+]([O-])c1cccc(-c2nc3ccccc3[nH]2)c1", "cell line": "MCF7", "observed": "cell growth or viability", "method": "MTT", "time": "48 h", "IC50 [µM]": 24.4}
{"Structure (SMILES)": "CC(C)C(=O)SCCCCCCC(=O)Nc1nc(-c2ccccc2)cs1", "cell line": "FaDu", "observed": "cell growth or viability", "time": "72 h", "IC50 [µM]": 4.29}
{"Structure (SMILES)": "O=C(/C=C/c1ccc2c(=O)n(CC3CCCCC3)cnc2c1)NO", "cell line": "SW-620", "observed": "cell growth or viability", "method": "SRB", "time": "48 h", "IC50 [µM]": 1.44}
{"Structure (SMILES)": "CC[C@@]1(O)C(=O)OCc2c1cc1n(c2=O)Cc2cc3ccccc3nc2-1", "cell line": "P388", "observed": "cell growth or viability", "method": "MTT", "time": "96 h", "IC50 [µM]": 0.004}
{"Structure (SMILES)": "CCCn1cnc2ccc(/C=C/C(=O)NO)cc2c1=O", "cell line": "SW-620", "observed": "cell growth or viability", "method": "SRB", "time": "48 h", "IC50 [µM]": 2.7}
{"Structure (SMILES)": "N#Cc1cc([N+](=O)[O-])c2sc(C(N)=O)[n+]([O-])c2c1", "cell line": "THP-1", "observed": "TNF-α release", "action": "inhibitor", "method": "ELISA", "time": "17 h", "notes": "LPS-stimulated", "IC50 [µM]": 1.95}
{"Structure (SMILES)": "O=c1c(O)c(-c2ccc(O)c(O)c2)oc2cc(O)cc(O)c12", "cell line": "HEp-2", "observed": "cell growth or viability", "method": "WST-1", "time": "48 h", "IC50 [µM]": 10.9}
{"Structure (SMILES)": "CC(C)C[C@H](NC(=O)[C@H](Cc1ccccc1)NC(=O)c1cnccn1)B(O)O", "cell line": "SJSA-1", "observed": "cell growth or viability", "method": "ATP luminescence", "IC50 [µM]": 0.011}
{"Structure (SMILES)": "Clc1ccc(N2CCN(Cc3c[nH]c4ncccc34)CC2)cc1", "cell line": "FaDu", "observed": "cell growth or viability", "time": "72 h", "IC50 [µM]": "> 20"}
{"Structure (SMILES)": "COc1c(C)c(OS(=O)(=O)c2ccc3ccccc3c2)c(C)c(OS(=O)(=O)c2ccc3ccccc3c2)c1C(=O)/C=C/c1ccccc1", "cell line": "FaDu", "observed": "cell growth or viability", "method": "SRB", "time": "72 h", "IC50 [µM]": "> 50"}
{"Structure (SMILES)": "c1ccc2c(-c3nc4ccccc4[nH]3)c3ccccc3cc2c1", "cell line": "MCF7", "observed": "cell growth or viability", "method": "MTT", "time": "48 h", "IC50 [µM]": 13.2}
{"Structure (SMILES)": "Nc1ncnc2c1ncn2[C@@H]1O[C@H](CO)[C@@H](O)[C@H]1O", "cell line": "HEp-2", "observed": "cell growth or viability", "method": "WST-1", "time": "48 h", "IC50 [µM]": 49.1}
{"Structure (SMILES)": "COc1cc(C2Oc3cc([C@H]4Oc5cc(O)cc(O)c5C(=O)[C@@H]4O)ccc3OC2CO)ccc1O (some centres unmarked)", "cell line": "HepaRG", "observed": "cell growth or viability", "method": "MTT", "time": "24 h", "IC50 [µM]": 142}
{"Structure (SMILES)": "CCn1cnc2ccc(/C=C/C(=O)NO)cc2c1=O", "cell line": "SW-620", "observed": "cell growth or viability", "method": "SRB", "time": "48 h", "IC50 [µM]": 6.69}
{"Structure (SMILES)": "COc1ccc(-c2nc3ccc(C)cc3[nH]2)cc1O", "cell line": "MCF7", "observed": "cell growth or viability", "method": "MTT", "time": "48 h", "IC50 [µM]": 23.7}
{"Structure (SMILES)": "CCCCc1ccc2[nH]c(NC(=O)OC)nc2c1", "cell line": "FaDu", "observed": "cell growth or viability", "time": "72 h", "IC50 [µM]": 0.153}
{"Structure (SMILES)": "COc1ccc(-c2nc3ccccc3n2Cc2ccccc2)cc1OC", "cell line": "MCF7", "observed": "cell growth or viability", "method": "MTT", "IC50 [µM]": 22.2}
{"Structure (SMILES)": "COc1ccc(CC(C)NCC(O)c2ccc(O)c(NC=O)c2)cc1 (centres unmarked)", "cell line": "THP-1", "observed": "TNF-α release", "action": "inhibitor", "time": "17 h", "notes": "LPS-stimulated", "IC50 [µM]": 0.006}
{"Structure (SMILES)": "Nc1ccn([C@@H]2O[C@H](CO)[C@@H](O)C2(F)F)c(=O)n1", "cell line": "Panc02", "observed": "cell growth or viability", "method": "CCK-8", "time": "72 h", "IC50 [µM]": 0.0341}
{"Structure (SMILES)": "Clc1ccc(Cn2c(-c3ccc(Cl)cc3)nc3ccccc32)cc1", "cell line": "MCF7", "observed": "cell growth or viability", "method": "MTT", "IC50 [µM]": 8.56}
{"Structure (SMILES)": "COc1ccc(CCN(C)CCc2ccc(OC)c(OC)c2)cc1OC", "cell line": "FaDu", "observed": "cell growth or viability", "time": "72 h", "IC50 [µM]": "> 20"}
{"Structure (SMILES)": "Cc1[nH]c2ccccc2c1CCNCc1ccc(/C=C/C(=O)NO)cc1", "cell line": "C13", "observed": "cell growth or viability", "method": "crystal violet", "IC50 [µM]": 0.0093}
{"Structure (SMILES)": "COc1cc(Nc2nccc(-c3cnn4nc(OC)ccc34)n2)cc(C(F)(F)F)c1", "cell line": "NCI-H441", "observed": "cell growth or viability", "method": "ATP luminescence", "IC50 [µM]": 0.57}
{"Structure (SMILES)": "CC(C)c1ccccc1S(=O)(=O)c1cc(N)c2ncccc2c1[N+](=O)[O-]", "cell line": "FaDu", "observed": "cell growth or viability", "time": "72 h", "IC50 [µM]": "> 20"}
{"Structure (SMILES)": "CC(C)[C@H](N)C(=O)N1CCC[C@H]1B(O)O", "cell line": "NOMO-1", "observed": "cell growth or viability", "method": "ATP luminescence", "time": "5 days", "IC50 [µM]": 0.031}
{"Structure (SMILES)": "CNC[C@H](O)c1ccc(O)c(O)c1", "cell line": "THP-1", "observed": "TNF-α release", "action": "inhibitor", "time": "17 h", "notes": "LPS-stimulated", "IC50 [µM]": 0.07}
{"Structure (SMILES)": "Nc1c2c(nc3ccccc13)CCCC2O (centres unmarked)", "cell line": "FaDu", "observed": "cell growth or viability", "time": "72 h", "IC50 [µM]": "> 20"}
{"Structure (SMILES)": "CC(C)NCC(O)c1cc(O)cc(O)c1 (centres unmarked)", "cell line": "THP-1", "observed": "TNF-α release", "action": "inhibitor", "time": "17 h", "notes": "LPS-stimulated", "IC50 [µM]": 0.6}
{"Structure (SMILES)": "Nc1ncnc2c1ncn2[C@@H]1O[C@H](CO)[C@@H](O)[C@@H]1O", "cell line": "FaDu", "observed": "cell growth or viability", "time": "72 h", "IC50 [µM]": "> 20"}
{"Structure (SMILES)": "O=C(/C=C/c1ccc2ncn(CC3CCCC3)c(=O)c2c1)NO", "cell line": "SW-620", "observed": "cell growth or viability", "method": "SRB", "time": "48 h", "IC50 [µM]": 1.19}
{"Structure (SMILES)": "CC(NCCc1ccc(O)cc1)C(O)c1ccc(O)cc1 (centres unmarked)", "cell line": "THP-1", "observed": "TNF-α release", "action": "inhibitor", "time": "17 h", "notes": "LPS-stimulated", "IC50 [µM]": 3.5}
{"Structure (SMILES)": "COc1cccc(C(=O)O[C@@H]2CN3Cc4c(cc5c(c4OC)OCO5)[C@@]24C=C[C@H](OC)C[C@@H]34)c1", "cell line": "SAOS-2", "observed": "cell growth or viability", "method": "WST-1", "IC50 [µM]": 6.9}
{"Structure (SMILES)": "CN1C(=O)c2cc(C(N)=O)nc3c(N)c(Cl)c(N)c1c23", "cell line": "Calu-3", "observed": "cell growth or viability", "IC50 [µM]": 17.6}
